This is a sample that favours compounds with a hit; in the whole collection about 2.1% have one here.
RTF Ca sens act: cardiac RTF calcium sensitization. activation, % at 7.2 µM. P19429+P45379. hit rate 0.24% among 340,000. IANBD-labeled TnC RTF fluorescence at EC20 calcium; 0% EC20 calcium, 100% full calcium;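 active means activation above the mean over all tested compounds plus 3 SD, cut at about 30% in these data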;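 further: rise in fluorescence read as greater calcium sensitivity of cardiac thin filaments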
UCH37 DUB inh: blocks the human deubiquitinase UCH37. Q9Y5K5. purified proteasome/UCH37, Ub-AMC cleavage fluorescence. inhibition, % (no concentration beside the values). hit rate 0.33% among 330,000;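 active means mean inhibition over replicate wells above about 20%, limit read from the data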;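 further: 0% = compound-free wells with enzyme and 100% = wells lacking proteasome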
Target sequence (Q9Y5K5 whole entry, looked up): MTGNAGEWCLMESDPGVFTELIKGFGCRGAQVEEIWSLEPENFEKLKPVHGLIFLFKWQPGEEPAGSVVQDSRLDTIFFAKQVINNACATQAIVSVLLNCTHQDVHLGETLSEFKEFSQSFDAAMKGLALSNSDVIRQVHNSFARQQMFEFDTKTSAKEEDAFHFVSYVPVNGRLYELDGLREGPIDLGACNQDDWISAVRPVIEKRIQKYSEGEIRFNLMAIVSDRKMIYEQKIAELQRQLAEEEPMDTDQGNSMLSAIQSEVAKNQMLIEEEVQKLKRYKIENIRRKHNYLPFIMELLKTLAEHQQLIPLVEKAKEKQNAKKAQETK
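Material: Human UCH37 enzyme supplied as purified proteasome complex | Schedule: 30 min preincubation with enzyme, 25 min cleavage at room temperature | Detection: AMC fluorescence 355/460 nm | Measure: % inhibition of Ub-AMC cleavage fluorescence | Controls: Wells without proteasome as full block, compound-free enzyme plus substrate as uninhibited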
Efflux pump inh: inhibitors of Candida antifungal efflux pumps expressed in yeast | AID 485275 | hit rate 0.44% among 330,000 | inhibition, % at 10 µM | S. cerevisiae Candida pump triplex, Nile Red efflux;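 active means plate passing quality check with inhibition over a set limit, or well fluorescence over plate mean plus 4 SD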;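 further: Nile Red retained in pooled yeast measured as flow cytometry median fluorescence; 0% = buffer negative control and 100% = Enniatin B positive control; higher means more Nile Red kept so more efflux inhibition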
RTF Ca sens inh: cardiac RTF calcium desensitization | P19429+P45379 | IANBD-labeled cardiac RTF, Ca2+ fluorescence | inhibition, % at 7.15 µM | hit rate 0.12% among 340,000 | AID 493244;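 active means inhibition above the mean inhibition of all tested compounds plus 3 SD, cut at about 17% in these data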;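 further: assay run at fixed EC70 calcium of 1.6 mM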
SUMO Mot1 rescue: blocks SUMOylation pathway, rescuing yeast Mot1-301 growth | S. cerevisiae Mot1-301 growth rescue, ATP luminescence, 38.5C; percent above DMSO median, 100 means doubled | growth rescue, % at 18.8 µM | hit rate 1% among 320,000 | AID 2716;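 active means every valid replicate shows activation above 250% relative to neutral control wells; inactive means the rest, any valid replicate at or below 250%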;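 further: OY570 slx delta 5 strain wells were the positive control but not used for scaling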
ARNT TACC3 PPI: disrupts binding between human ARNT and TACC3; inhibition, % at 9.99 µM; hit rate 0.66% among 390,000; AlphaScreen His-ARNT PAS-B/GST-TACC3 binding, luminescence; TACC3 fragment carries E629A point mutation; Q9Y6A5;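 active means mean inhibition of replicates at least 50% and at least half of replicates each reaching 50%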;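 further: 0% = complete ARNT plus TACC3 wells and 100% = ARNT alone without TACC3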
Mot1 SUMO dose: SUMO pathway inhibitors in yeast Mot1-301 growth; 2,300 tested, under 10 active; S. cerevisiae Mot1-301 galactose growth, ATP luminescence, 24 h; -100 = growth of slx-deleted rescue strain; AID 493004; growth activity, percent, % at 42 µM; shares compounds with SUMO Mot1 rescue;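 active means Signal drops as the depositor expects, and the fitted half-maximal dose is no more than ten times the top valid tested dose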;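 further: more negative values mean stronger growth rescue toward the control strain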
The depositor's hits bear a star; i = inactive; / = no result given; + = active, no number; [ ] = dose if it differs, or a comment.

SMILES	RTF Ca sens act	UCH37 DUB inh	Efflux pump inh	RTF Ca sens inh	SUMO Mot1 rescue	ARNT TACC3 PPI	Mot1 SUMO dose
CC(=NNS(=O)(=O)c1ccc([N+](=O)[O-])cc1)c1c[nH]c2ccccc12	/	-1	/	/	/	/	/
N#CCCN(Cc1cccnc1)C(=O)Nc1cccc(Cl)c1	-2	1	0	-4	+	-18	0
CC(C)Cc1cc(CN2CCC(CO)(Cc3ccccc3)CC2)[nH]n1	-2	-2	0	-5	455*	5	-1
CC(C)CCNC(=O)c1cccc(Cl)c1	-4	2	0	2	-20	/	/
COc1cccc(C2C3CN(C)CC=C3C(C#N)=C(N)C2(C#N)C#N)c1OC (centres undefined)	25	-12	0	-38	-2	-16	/
Cc1cnc(C(=O)OC(C(=O)c2c[nH]c3ccccc23)c2ccccc2)cn1 (centres undefined)	-6	-1	0	0	533*	2	0
CCS(=O)(=O)N1CCCC(C(=O)NCc2cccnc2)C1 (centres undefined)	-1	/	0	2	362*	4	0
COc1ccccc1-n1nnnc1SCC(=O)Nc1ccc(C)c(N)c1	-3	1	0	-17	455*	-21	0
COCCCNC(=O)C(=O)NN=Cc1cc2c(cc1Br)OCO2	/	10	/	/	/	/	/
CCCOc1ccc(N2C(=O)CC(N3CCC(C(=O)OCC)CC3)C2=O)cc1 (centres undefined)	-4	4	0	-1	772*	-10	0
Cc1nc2ccc(-c3nc4ccc(N)cc4[nH]3)cc2[nH]1	-5	i	0	-2	-11	3	/
COc1ccc(C(=O)NN=C/C(C)=C/c2ccccc2)cc1OC	/	8	/	/	/	/	/
Cc1cc(C)nc(NN=C2CCCC/C2=C\c2ccccc2)n1	/	6	/	/	/	/	/
CCOC(=O)C1CCCN(Cc2nc(N)nc(Nc3ccc(Cl)cc3)n2)C1 (centres undefined)	-10	1	0	-3	652	35	/
CCOC(=O)Cn1cc(C=NN2C(=O)C3C4C=CC(C4)C3C2=O)c2ccccc21 (centres undefined)	/	1	/	/	/	/	/
COc1ccc2c(c1)[C@H]1[C@H](CO2)[C@H](c2ccccc2)[C@]2(C)C(=O)Nc3ccc(C)cc3C(=O)N12	-5	/	0	1	598*	-3	-1
O=C(O)CC(NC(=O)c1ccc2c(c1)OCO2)c1cccc([N+](=O)[O-])c1 (centres undefined)	/	2	0	/	+	3	0
CC(C)NC(=O)c1ccccc1-c1ccccc1	2	-1	0	-1	468*	-3	1
CCc1ccc2[nH]c(=O)c(C(c3nnnn3Cc3ccc(OC)cc3)N3CCOCC3)cc2c1 (centres undefined)	-4	-19	0	-2	/	-11	/
O=S(=O)(Cc1ccccc1)N1CCN(c2ccccc2)CC1	-2	2	0	-13	583*	-3	0
Cc1ccc(NC(=O)CCC(=O)NN=Cc2cccs2)cc1	/	4	/	/	/	/	/
COc1cccc(-n2c(Cc3cc(=O)[nH]c(=O)[nH]3)nnc2SCc2cccnc2)c1	19	/	0	-11	511*	-4	0
COCCNC(=S)N1CCc2cc(OC)c(OC)cc2C1COc1ccc(F)cc1 (centres undefined)	-2	2	0	-4	-11	-6	/
CC1=C(C(=O)OCc2ccccc2)C(c2cccc(F)c2)NC(=O)N1 (centres undefined)	4	2	0	2	611*	-1	0
CCOc1ccc(NC(=O)CN(C)C(=O)c2ccc(OCc3ccccc3)c(OC)c2)cc1OCC	1	3	0	2	540*	5	1
SMILES	RTF Ca sens act	UCH37 DUB inh	Efflux pump inh	RTF Ca sens inh	SUMO Mot1 rescue	ARNT TACC3 PPI	Mot1 SUMO dose
O=C(N/N=C/C(Br)=C/c1ccccc1)c1n[nH]c2c1CCC2	7	/	0	-9	508*	-1	-1
CC1CCN(C(=O)Cn2cnc3c2c(=O)n(C)c(=O)n3C)c2ccccc2S1 (centres undefined)	10	/	0	-2	761*	-39	0
Nc1ccc(NC(=O)c2ccco2)c(Cl)c1	4	2	0	-3	439*	3	0
OCCN1CCN(CC/C=C2/c3ccccc3Sc3ccc(Cl)cc32)CC1	10	4	0	-1	-10	16	/
CC1=CC(=O)C(C(C)C)=C/C1=N/OS(=O)(=O)c1ccccc1	6	/	0	-6	390*	19	-4
Cc1nc(SCC(=O)O)n[nH]1	1	-1	0	4	+	4	0
Cc1cccc(C)c1NC(=S)NN=Cc1ccccc1C(=O)O	/	1	/	/	/	/	/
Cc1ccc(C(C(=O)NC2CCCCC2)N(CCC(C)C)C(=O)CNC(=O)c2ccco2)o1 (centres undefined)	5	6	0	-3	+	/	-1
O=C(Cn1ccc(C(F)(F)F)n1)NN=Cc1ccc(N2CCOCC2)cc1	/	-185	/	/	/	/	/
O=C(NN=Cc1ccncc1)c1nc2ccccc2c(=O)[nH]1	/	6	/	/	/	/	/
COCc1cn(CC[C@@H]2CC[C@@H](NC(=O)c3ccc(F)cc3)[C@H](CO)O2)nn1	/	/	/	/	/	6	/
CC(Cc1ccc(O)c(O)c1)C(C)Cc1ccc(O)c(O)c1 (centres undefined)	/	5	0	/	553*	/	0
O=C(Nc1ccc(F)cc1)c1ccc(=O)[nH]n1	-5	0	0	-1	-11	-4	/
COc1ccc(N2CCN(C(=O)C3CCCN(S(=O)(=O)c4ccc5c(c4)oc(=O)n5C)C3)CC2)cc1 (centres undefined)	-3	3	0	-8	450*	-1	0[21 µM]
Cc1ccc(C(=O)/C=C/c2ccc(-c3ccccc3[N+](=O)[O-])o2)cc1	-28	2	0	1	491*	/	-1
COc1ccc(CN2C(=O)c3c(c(C)n(C)c3C)C2C(=O)NC2CCC(C)CC2)cc1 (centres undefined)	4	2	1	-8	697*	-2	-1
O=C(CSc1nnc(-c2ccncc2)n1CC1CCCO1)NCc1ccccc1 (centres undefined)	1	2	0	7	98	-2	/
O=c1nc2ccc(Cl)cn2c2ccc(S(=O)(=O)N3CCOCC3)cc12	2	i	0	-29	577*	0	0
O=C(Nc1ccccc1N1CCOCC1)c1cc(Br)c(Br)s1	-3	1	0	-9	760*	-3	-1
COc1cccc(C=NNC(=O)C(=O)NCc2ccco2)c1OC	/	3	/	/	/	/	/
